Measured values: ChEMBL document CHEMBL1148970, “New acylated iridoid glucosides from Vitex altissima” (J Nat Prod, 2004)
Calls of active or inactive are those of the source. No cut-off for these calls is given here.

What was measured:
[1] = molecular target: T1, Polyunsaturated fatty acid 5-lipoxygenase (Homo sapiens) (UniProt P09917); assay: Inhibition of 5-lipoxygenase activity at 1000 uM by ferric-xylenol orange peroxide assay relative to control
T1 sequence (whole entry): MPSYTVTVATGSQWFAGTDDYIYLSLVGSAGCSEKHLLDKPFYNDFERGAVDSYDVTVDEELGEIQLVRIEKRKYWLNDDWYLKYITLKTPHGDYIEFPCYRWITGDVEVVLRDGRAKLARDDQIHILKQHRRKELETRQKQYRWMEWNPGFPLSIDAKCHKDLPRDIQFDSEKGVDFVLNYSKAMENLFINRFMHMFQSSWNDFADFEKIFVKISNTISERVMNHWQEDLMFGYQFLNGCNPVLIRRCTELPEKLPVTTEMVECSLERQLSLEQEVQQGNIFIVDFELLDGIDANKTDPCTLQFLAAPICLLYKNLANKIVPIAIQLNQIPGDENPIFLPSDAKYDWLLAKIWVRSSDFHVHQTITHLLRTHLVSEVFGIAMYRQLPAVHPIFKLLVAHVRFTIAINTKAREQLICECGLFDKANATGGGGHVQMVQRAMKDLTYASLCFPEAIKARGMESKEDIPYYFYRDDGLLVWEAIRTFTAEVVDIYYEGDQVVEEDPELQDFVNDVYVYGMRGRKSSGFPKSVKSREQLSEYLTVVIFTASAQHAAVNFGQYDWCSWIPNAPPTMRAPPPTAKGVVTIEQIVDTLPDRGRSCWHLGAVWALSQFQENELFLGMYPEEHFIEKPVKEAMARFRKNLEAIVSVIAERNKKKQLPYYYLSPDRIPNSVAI
How it was run: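 Modified ferric-xylenol orange peroxide assay. 5-Lipoxygenase with test substance and linoleic acid (80 mM) in 50 mM phosphate pH 6.3 was incubated 5 min. Ferric-xylenol orange reagent in perchloric acid was then added and A585 read 2 min later. Percent inhibition is relative to the control. Triplicates averaged.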

[2] = Antioxidant activity assessed as superoxide radical scavenging activity by NBT method; type: functional
How it was run: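 Riboflavin-photogenerated superoxide was detected by NBT reduction (McCord–Fridovich). The mixture held EDTA 6.0 µM, NaCN 3 µg, riboflavin 2 µM, NBT 50 µM and test substance in methanol, in 58 mM phosphate pH 7.8, 3 mL final. A560 was read before and after illumination. IC50 was taken from the plot of concentration in µM against % inhibition.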

[3] = system: Radical scavenging activity; assay: Antioxidant activity assessed as DPPH free radical scavenging activity; type: functional
How it was run: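 DPPH was used as a […] methanolic solution and mixed with a range of test concentrations. Mixtures stood in the dark for 50 min, then absorbance at 517 nm was read against a blank. Run in triplicate and averaged.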

Rattus norvegicus [4] = assay: Antiinflammatory activity against carrageenan-induced paw edema in Wistar rat at 200 mg/kg, po administered 1 hr before inflammation induction measured after 3 hrs of carrageenan challenge relative to control; type: functional
How it was run: (§1)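 Wistar rats of either sex, 180-220 g, groups of six. Test material suspended in 1% Tween-80 and given orally 1 h before 0.1 mL of 1% w/v carrageenan in saline was injected subplantar into the left hind paw. Vehicle controls received 1% Tween-80 at 10 mL/kg. Paw volume was read by plethysmometer at 0 and 3 h. Percent inhibition compares mean edema volume with the control group.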

Rattus norvegicus [5] = assay: Antiinflammatory activity against carrageenan-induced paw edema in Wistar rat at 25 mg/kg, po administered 1 hr before inflammation induction measured after 3 hrs of carrageenan challenge relative to control; type: functional; how it was run: as §1

| SMILES | Activity [1] | IC50 [2] [µM] | IC50 [3] [µM] | inhibition in vivo at 200 mg/kg (Rattus norvegicus [4]) [%] | Activity (Rattus norvegicus [5]) [%] |
| --- | --- | --- | --- | --- | --- |
| C[C@H]1[C@H]2[C@H](O[C@@H]3O[C@H](CO)[C@@H](O)[C@H](O)[C@H]3OC(=O)c3ccc(O)cc3)OC=C(C(=O)O)[C@H]2C[C@@H]1O | inactive |  |  |  |  |
| C=C1[C@H]2[C@H](O[C@@H]3O[C@H](COC(=O)/C=C/c4ccc(O)c(O)c4)[C@@H](O)[C@H](O)[C@H]3OC(=O)c3ccc(O)cc3)OC=C(C(=O)O)[C@H]2C[C@@H]1O | inactive | 32 | 10.9 |  |  |
| Cc1cc(C(C)(C)C)c(O)c(C(C)(C)C)c1 [BUTYLATED HYDROXYTOLUENE] |  | 381 | 19 |  |  |
| C[C@]1(O)CC[C@@H]2C(C(=O)O)=CO[C@@H](O[C@@H]3O[C@H](COC(=O)/C=C/c4ccc(O)c(O)c4)[C@@H](O)[C@H](O)[C@H]3OC(=O)c3ccc(O)cc3)[C@@H]21 | inactive | 24.3 | 15.2 |  |  |
| COc1ccc(O)c(C(C)(C)C)c1.COc1ccc(O)cc1C(C)(C)C [BUTYLATED HYDROXYANISOLE] |  | 966 | 18 |  |  |
| C=C1[C@H]2[C@H](O[C@@H]3O[C@H](CO)[C@@H](O)[C@H](O)[C@H]3OC(=O)c3ccc(O)cc3)OC=C(C(=O)O)[C@H]2C[C@@H]1O | inactive |  |  |  |  |
| COc1cc(/C=C/C(=O)OC[C@H]2O[C@@H](O[C@@H]3OC=C(C(=O)O)[C@H]4CC[C@](C)(O)[C@@H]34)[C@H](OC(=O)c3ccc(O)cc3)[C@@H](O)[C@@H]2O)ccc1O | inactive |  |  | 20 |  |
| C[C@H]1[C@H]2[C@H](O[C@@H]3O[C@H](COC(=O)/C=C/c4ccc(O)c(O)c4)[C@@H](O)[C@H](O)[C@H]3OC(=O)c3ccc(O)cc3)OC=C(C(=O)O)[C@H]2C[C@@H]1O | inactive | 31.9 | 11.4 |  |  |
| O=C([O-])Cc1ccccc1Nc1c(Cl)cccc1Cl.[Na+] [DICLOFENAC SODIUM] |  |  |  |  | 62 |
| C[C@]1(O)CC[C@@H]2C(C(=O)O)=CO[C@@H](O[C@@H]3O[C@H](CO)[C@@H](O)[C@H](O)[C@H]3OC(=O)c3ccc(O)cc3)[C@@H]21 | inactive |  |  |  |  |
| O=C(OCC1=C[C@@H](O)[C@@H]2C=CO[C@@H](O[C@@H]3O[C@H](CO)[C@@H](O)[C@H](O)[C@H]3O)[C@H]12)c1ccc(O)cc1 | inactive |  |  |  |  |
